ChEMBL document CHEMBL1137702, “Identification of hydrolytically stable and selective P2Y(1) receptor agonists” (Eur J Med Chem, 2009)

Experiments:
[1] = Dissociation constant, pKa of the compound; type: physicochemical
[2] = Stability at 77 ug/ml after 30 mins by HPLC in presence of calf intestine alkaline phosphatase; type: ADME; conditions: cattle, isolated protein, 0.5 h
[3] = target: P2Y purinoceptor 1 (Meleagris gallopavo, UniProt P49652); assay: Agonist activity at turkey P2Y1 receptor expressed in human 1321N1 cells assessed as increase in intracellular calcium concentration by dual-excitation spectrofluorimetric analysis; type: functional, cell-based
Chain of P2Y purinoceptor 1 (P49652 whole entry): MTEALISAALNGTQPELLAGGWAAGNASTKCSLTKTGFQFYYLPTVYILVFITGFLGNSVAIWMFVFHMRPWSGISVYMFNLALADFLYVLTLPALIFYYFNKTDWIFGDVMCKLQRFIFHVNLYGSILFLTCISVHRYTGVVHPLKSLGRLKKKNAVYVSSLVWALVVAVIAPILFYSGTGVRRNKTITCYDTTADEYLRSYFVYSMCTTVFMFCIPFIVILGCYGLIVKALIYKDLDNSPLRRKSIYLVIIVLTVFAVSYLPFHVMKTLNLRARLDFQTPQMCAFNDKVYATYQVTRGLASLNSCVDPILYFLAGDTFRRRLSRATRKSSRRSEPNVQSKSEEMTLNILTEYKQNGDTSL

[4] = Chemical stability assessed as hydrolysis half life at 1.5 mg at pH 1.4 measured at 24 hrs interval for 12 days by 31P NMR analysis; type: physicochemical
Outline: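 1.5 mg in 0.2 M HCl/KCl with D2O, pH adjusted to 1.4, kept at 37 °C. 31P NMR spectra, 500 scans each, were recorded about every 24 h for 12 days to obtain half-life.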

[5] = test system: Serum; assay: Metabolic stability in human serum assessed as hydrolysis half life at 0.25 mM measured for 4 days by HPLC; type: ADME, cell-free; conditions: 96 h, 250 µM
Outline: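 Human serum (healthy donors; clotted 12 h at 4 °C, spun 1500 × g, stored −80 °C) diluted with RPMI-1640, incubated with 0.25 mM nucleotide at 37 °C for 1–96 h. Stopped with HCl, neutralized with KOH, analysed by C18 HPLC (KH2PO4 pH 4.5/acetonitrile). t1/2 from peak-area change.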

[6] = target: T1, Ectonucleoside triphosphate diphosphohydrolase 3 (Homo sapiens) (UniProt O75355); assay: Activity of human NTPDase 3 expressed in human 293T cells assessed as drug hydrolysis at 100 uM after 20 mins relative to ATP; type: cell-based; design: scale not given: the % may be the effect or the level left
T1 sequence (whole entry): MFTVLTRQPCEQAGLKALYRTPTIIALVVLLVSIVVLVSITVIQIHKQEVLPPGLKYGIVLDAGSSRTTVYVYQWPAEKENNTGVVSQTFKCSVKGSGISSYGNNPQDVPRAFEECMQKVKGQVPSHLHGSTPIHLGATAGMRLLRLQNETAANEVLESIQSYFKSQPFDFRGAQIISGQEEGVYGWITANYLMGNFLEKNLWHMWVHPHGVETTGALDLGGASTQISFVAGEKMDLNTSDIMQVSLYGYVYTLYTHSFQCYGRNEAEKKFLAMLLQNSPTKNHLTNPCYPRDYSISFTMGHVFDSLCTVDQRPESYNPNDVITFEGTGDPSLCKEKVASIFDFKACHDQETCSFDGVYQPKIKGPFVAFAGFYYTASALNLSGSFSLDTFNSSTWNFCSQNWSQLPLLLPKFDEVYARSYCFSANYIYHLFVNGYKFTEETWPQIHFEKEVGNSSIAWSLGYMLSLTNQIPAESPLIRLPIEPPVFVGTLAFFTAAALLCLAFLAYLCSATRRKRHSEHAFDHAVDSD
Outline: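 Human NTPDase1, 2, 3 or 8 in crude extracts of transfected 293T cells, pre-incubated 3 min at 37 °C in Tris-Ringer buffer pH 7.4. […] Untransfected-cell extract activity subtracted.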

Activity [6] [%]	Compound	also measured
0	BP(=O)(OC[C@H]1O[C@@H](n2cnc3c(N)ncnc32)[C@H](O)[C@@H]1O)OP(=O)(O)CP(=O)(O)O (stereo not given in full)	
2	BP(=O)(OC[C@H]1O[C@@H](n2cnc3c(N)nc(SC)nc32)[C@H](O)[C@@H]1O)OP(=O)(O)CP(=O)(O)O (single isomer, unassigned; diastereomer A)	
2	BP(=O)(OC[C@H]1O[C@@H](n2cnc3c(N)nc(SC)nc32)[C@H](O)[C@@H]1O)OP(=O)(O)CP(=O)(O)O (single isomer, unassigned; diastereomer B)	
6	BP(=O)(OC[C@H]1O[C@@H](n2cnc3c(N)ncnc32)[C@H](O)[C@@H]1O)OP(=O)(O)CP(=O)(O)O (single isomer, unassigned; diastereomer B)	

Compound	Activity [6] [%]	also measured
CSc1nc(N)c2ncn([C@@H]3O[C@H](COP(=O)(O)OP(=O)(O)CP(=O)(O)O)[C@@H](O)[C@H]3O)c2n1	7	pKa [1]: 8.4; Stability [2]: Stable; EC50 [3]: 0.08 µM; half-life [4]: 65 h; t1/2 [5]: 12.7 h
